Assay results published in ChEMBL document CHEMBL1671620, “Mutations in the fks1 gene in Candida albicans, C. tropicalis, and C. krusei correlate with elevated caspofungin MICs uncovered in AM3 medium using the method of the European Committee on Antibiotic Susceptibility Testing” (2008).

Key:
[1] = test system: Candida albicans; assay: Antifungal activity against Candida albicans isolate 17 expressing wild type 1,3-beta-glucan synthase grown on AM3 media after 48 hrs by EUCAST microdilution method; format: functional; conditions: isolate 17, 24 h, in the assay text read “after 24 hrs” for “after 48 hrs”
Summary of the method: (§1)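 EUCAST (AFST-EUCAST) broth microdilution with caspofungin at 0.015 to 8 μg/ml final, in AM3 with glucose added to 2% final. Final inoculum was 10⁵ yeast cells/ml, with microplates prepared in batches and stored at −20°C. Plates were incubated at 35°C in humid ambient air and read spectrophotometrically after shaking at 24 h and 48 h. MIC was ≥50% growth reduction versus drug-free well; 90% end point also read at both times.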

[2] = test system: Candida albicans; assay: Antifungal activity against Candida albicans isolate 22 harboring 1,3-beta-glucan synthase HS1 point mutant grown on RPMI media after 24 hrs by EUCAST microdilution method; conditions: isolate 22, 24 h
[3] = test system: Candida albicans; assay: Antifungal activity against Candida albicans isolate 21 harboring 1,3-beta-glucan synthase HS1 point mutant grown on RPMI media after 24 hrs by EUCAST microdilution method; conditions: isolate 21, 24 h
[4] = test system: Candida tropicalis; assay: Antifungal activity against Candida tropicalis isolate 2 harboring 1,3-beta-glucan synthase HS1 point mutant grown on RPMI media after 24 hrs by EUCAST microdilution method; conditions: isolate 2, 24 h
[5] = test system: Candida albicans; assay: Antifungal activity against Candida albicans isolate 8 expressing wild type 1,3-beta-glucan synthase grown on RPMI media after 24 hrs by EUCAST microdilution method; conditions: isolate 8, 24 h
[6] = test system: Candida albicans; assay: Antifungal activity against Candida albicans isolate 14 expressing wild type 1,3-beta-glucan synthase grown on RPMI media after 24 hrs by EUCAST microdilution method; conditions: isolate 14, 24 h
[7] = test system: Candida albicans; assay: Antifungal activity against Candida albicans isolate 19 harboring 1,3-beta-glucan synthase HS1 point mutant grown on RPMI media after 24 hrs by EUCAST microdilution method; conditions: isolate 19, 24 h
[8] = test system: Candida albicans; assay: Antifungal activity against Candida albicans isolate 23 harboring 1,3-beta-glucan synthase HS2 point mutant grown on AM3 media after 24 hrs by EUCAST microdilution method; conditions: isolate 23, 24 h
[9] = test system: Candida albicans; assay: Antifungal activity against Candida albicans isolate 1 expressing wild type 1,3-beta-glucan synthase grown on AM3 media after 48 hrs by EUCAST microdilution method; format: functional; conditions: isolate 1, 24 h, in the assay text read “24 hrs” for “48 hrs”; summary of the method: as §1
[10] = test system: Candida albicans; assay: Antifungal activity against Candida albicans isolate B311 expressing wild type 1,3-beta-glucan synthase grown on RPMI media after 24 hrs by EUCAST microdilution method; conditions: isolate B311, 24 h
[11] = test system: Candida albicans; assay: Antifungal activity against Candida albicans isolate 9 expressing wild type 1,3-beta-glucan synthase grown on AM3 media after 48 hrs by EUCAST microdilution method; format: functional; conditions: isolate 9, 24 h, in the assay text read “after 24 hrs” for “after 48 hrs”; summary of the method: as §1
[12] = test system: Candida albicans; assay: Antifungal activity against Candida albicans isolate 21 harboring 1,3-beta-glucan synthase HS1 point mutant grown on AM3 media after 24 hrs by EUCAST microdilution method; conditions: isolate 21, 24 h
[13] = test system: Candida albicans; assay: Antifungal activity against Candida albicans isolate 17 expressing wild type 1,3-beta-glucan synthase grown on RPMI media after 24 hrs by EUCAST microdilution method; conditions: isolate 17, 24 h
[14] = test system: Candida albicans; assay: Antifungal activity against Candida albicans isolate 7 expressing wild type 1,3-beta-glucan synthase grown on AM3 media after 48 hrs by EUCAST microdilution method; format: functional; conditions: isolate 7, 24 h, in the assay text read “after 24 hrs” for “after 48 hrs”; summary of the method: as §1
[15] = test system: Candida albicans; assay: Antifungal activity against Candida albicans isolate 10 expressing wild type 1,3-beta-glucan synthase grown on AM3 media after 48 hrs by EUCAST microdilution method; format: functional; conditions: isolate 10, 24 h, in the assay text read “after 24 hrs” for “after 48 hrs”; summary of the method: as §1
[16] = test system: Candida tropicalis; assay: Antifungal activity against Candida tropicalis isolate 1 expressing wild type 1,3-beta-glucan synthase grown on AM3 media after 48 hrs by EUCAST microdilution method; format: functional; conditions: isolate 1, 24 h, in the assay text read “24 hrs” for “48 hrs”; summary of the method: as §1
[17] = test system: Candida albicans; assay: Antifungal activity against Candida albicans isolate 14 expressing wild type 1,3-beta-glucan synthase grown on AM3 media after 48 hrs by EUCAST microdilution method; format: functional; conditions: isolate 14, 24 h, in the assay text read “after 24 hrs” for “after 48 hrs”; summary of the method: as §1
[18] = test system: Candida albicans; assay: Antifungal activity against Candida albicans isolate 15 expressing wild type 1,3-beta-glucan synthase grown on RPMI media after 24 hrs by EUCAST microdilution method; conditions: isolate 15, 24 h
[19] = test system: Pichia kudriavzevii; assay: Antifungal activity against Candida krusei ATCC 6258 expressing wild type 1,3-beta-glucan synthase grown on RPMI media after 24 hrs by EUCAST microdilution method; conditions: ATCC 6258, 24 h
[20] = test system: Candida albicans; assay: Antifungal activity against Candida albicans isolate 23 harboring 1,3-beta-glucan synthase HS2 point mutant grown on RPMI media after 24 hrs by EUCAST microdilution method; conditions: isolate 23, 24 h
[21] = test system: Candida tropicalis; assay: Antifungal activity against Candida tropicalis isolate 2 harboring 1,3-beta-glucan synthase HS1 point mutant grown on AM3 media after 24 hrs by EUCAST microdilution method; conditions: isolate 2, 24 h
[22] = test system: Candida albicans; assay: Antifungal activity against Candida albicans isolate 8 expressing wild type 1,3-beta-glucan synthase grown on AM3 media after 48 hrs by EUCAST microdilution method; format: functional; conditions: isolate 8, 24 h, in the assay text read “after 24 hrs” for “after 48 hrs”; summary of the method: as §1
[23] = test system: Candida albicans; assay: Antifungal activity against Candida albicans isolate 7 expressing wild type 1,3-beta-glucan synthase grown on RPMI media after 24 hrs by EUCAST microdilution method; conditions: isolate 7, 24 h
[24] = test system: Candida albicans; assay: Antifungal activity against Candida albicans isolate 11 expressing wild type 1,3-beta-glucan synthase grown on AM3 media after 48 hrs by EUCAST microdilution method; format: functional; conditions: isolate 11, 24 h, in the assay text read “after 24 hrs” for “after 48 hrs”; summary of the method: as §1
[25] = test system: Pichia kudriavzevii; assay: Antifungal activity against Candida krusei ATCC 6258 expressing wild type 1,3-beta-glucan synthase grown on AM3 media after 48 hrs by EUCAST microdilution method; format: functional; conditions: ATCC 6258, 24 h, in the assay text read “after 24 hrs” for “after 48 hrs”; summary of the method: as §1
[26] = test system: Candida albicans; assay: Antifungal activity against Candida albicans isolate 2 expressing wild type 1,3-beta-glucan synthase grown on RPMI media after 24 hrs by EUCAST microdilution method; conditions: isolate 2, 24 h
[27] = test system: Candida albicans; assay: Antifungal activity against Candida albicans isolate B311 expressing wild type 1,3-beta-glucan synthase grown on AM3 media after 48 hrs by EUCAST microdilution method; format: functional; conditions: isolate B311, 24 h, in the assay text read “24 hrs” for “48 hrs”; summary of the method: as §1

Measured: MIC

CC[C@H](C)C[C@H](C)CCCCCCCCC(=O)N[C@H]1C[C@@H](O)[C@@H](NCCN)NC(=O)[C@@H]2[C@@H](O)CCN2C(=O)[C@H]([C@H](O)CCN)NC(=O)[C@H]([C@H](O)[C@@H](O)c2ccc(O)cc2)NC(=O)[C@@H]2C[C@@H](O)CN2C(=O)[C@H]([C@@H](C)O)NC1=O [CASPOFUNGIN]
0.25 µg/mL: [18] | [26]
1 µg/mL: [6] | [7] | [12] | [19] | [21]
0.5 µg/mL: [5] | [8] | [10] | [13] | [23]
2 µg/mL: [2] | [3] | [4] | [20]
0.06 µg/mL: [14] | [15] | [16] | [25] | [27]
0.03 µg/mL: all other assays above
